The values below come from ChEMBL document CHEMBL3108740, “Design, synthesis, and biological evaluation of 1-phenylpyrazolo[3,4-e]pyrrolo[3,4-g]indolizine-4,6(1H,5H)-diones as new glycogen synthase kinase-3β inhibitors” (J Med Chem, 2013).

Series [1] has as its target T1, Glycogen synthase kinase-3 beta (Homo sapiens, UniProt P49841). As to the kind of experiment: Inhibition of GSK-3beta (unknown origin) using (RREGGMSRPAS(p)VDG as substrate assessed as 32P[gamma-ATP] incorporation into substrate after 15 mins by autoradiography.
Target sequence in this assay (P49841 whole entry): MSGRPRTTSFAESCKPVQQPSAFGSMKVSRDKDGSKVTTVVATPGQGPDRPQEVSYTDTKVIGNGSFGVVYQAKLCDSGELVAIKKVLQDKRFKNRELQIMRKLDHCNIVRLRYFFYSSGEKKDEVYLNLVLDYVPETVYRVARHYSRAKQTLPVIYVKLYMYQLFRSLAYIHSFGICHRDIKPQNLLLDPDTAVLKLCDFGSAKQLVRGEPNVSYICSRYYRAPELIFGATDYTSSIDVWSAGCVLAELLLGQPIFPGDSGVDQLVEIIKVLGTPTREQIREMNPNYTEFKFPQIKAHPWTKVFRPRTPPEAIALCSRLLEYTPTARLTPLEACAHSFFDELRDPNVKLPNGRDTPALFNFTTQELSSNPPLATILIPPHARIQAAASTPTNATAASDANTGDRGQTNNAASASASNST
Series [2] deals with Proto-oncogene tyrosine-protein kinase receptor Ret (Homo sapiens) (UniProt P07949). Put plainly: Inhibition of human recombinant RET expressed in insect cells using ATP/biotinyl-betaAbetaAbetaAAEEEEYFELVAKKK as substrate at 1 uM after 30 mins by HTRF assay. The method, boiled down:
(§1)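 Selectivity panel of 17 human protein kinases, each tested at a single 1 µM concentration. Read-out was percent inhibition of kinase activity. Values are the average of two independent measurements.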

Series [3] deals with Rho-associated protein kinase 1 (Homo sapiens) (UniProt Q13464). As to the kind of experiment: Inhibition of human recombinant ROCK1 using ATP/Ulight-RRRSLLE as substrate at 1 uM after 30 mins by LANCE assay. The method in brief:
as §1
A general note: TR-FRET usually uses a lanthanide donor and a delayed reading to cut background.

Series [4] deals with cAMP-dependent protein kinase catalytic subunit alpha (Homo sapiens) (UniProt P17612). Put plainly: Inhibition of human PKAalpha at 1 uM. The method in brief:
as §1

Series [5] concerns the target T2, Serine/threonine-protein kinase Sgk1 (Homo sapiens) (UniProt O00141).
T2 sequence (whole entry): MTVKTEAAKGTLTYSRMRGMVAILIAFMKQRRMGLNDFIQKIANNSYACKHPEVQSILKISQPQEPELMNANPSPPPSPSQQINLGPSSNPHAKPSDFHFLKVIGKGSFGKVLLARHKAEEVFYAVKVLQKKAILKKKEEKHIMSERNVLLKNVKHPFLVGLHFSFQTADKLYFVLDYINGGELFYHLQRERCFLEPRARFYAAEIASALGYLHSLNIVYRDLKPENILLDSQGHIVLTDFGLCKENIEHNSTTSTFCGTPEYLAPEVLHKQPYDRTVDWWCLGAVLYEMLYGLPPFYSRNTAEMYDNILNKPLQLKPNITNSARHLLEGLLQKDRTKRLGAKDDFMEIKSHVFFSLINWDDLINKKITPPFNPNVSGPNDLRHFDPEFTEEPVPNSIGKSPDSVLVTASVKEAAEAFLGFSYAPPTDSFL
As to the kind of experiment: Inhibition of human recombinant SGK1 using ATP/Ulight-RRRSLLE as substrate at 1 uM after 30 mins by LANCE assay. The method, boiled down: as §1

A short description of series [6]: Aqueous solubility of the compound at pH 7.4. Format: physicochemical.
Series [7] has as its target T1, Glycogen synthase kinase-3 beta. As to the kind of experiment: Inhibition of human GSK-3beta-mediated tau phosphorylation in doxycycline/synthetic tau fibril-induced HEK293 cells assessed as decrease in slow mobility of AT180 band at 1 uM after 48 hrs by Immunoblotting analysis. Format: cell-based. The method, boiled down:
(§2)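 HEK-293 cells express full-length 4-repeat tau (T40) carrying P301L under a doxycycline-regulated promoter. Doxycycline induces expression; 48 h later cells are seeded with synthetic fibrils made from recombinant tau. They are then treated with 1 µM compound or vehicle for 48 h, with non-fibril cells as controls. Lysates are immunoblotted with AT180 (pT231/pS235), 17025 (total tau) and GAPDH as loading control.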
A general note: Immunoblotting shows a protein as a band on a membrane.
Target sequence in this assay (P49841 whole entry, looked up): as the sequence (P49841 whole entry) above

The target of series [8] is Receptor-type tyrosine-protein kinase FLT3 (Homo sapiens) (UniProt P36888). As to the kind of experiment: Inhibition of human FLT3 at 1 uM. The method in brief: as §1
Series [9] has as its target T1, Glycogen synthase kinase-3 beta. Put plainly: Inhibition of GSK3beta in human NCI/ADR-RES cells up to 5 uM. Format: cell-based. The method, boiled down: (§3)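 Ovarian carcinoma OVCAR-8 cells and their cognate P-glycoprotein-overexpressing line NCI/ADR-RES. Compound tested at concentrations up to 5 µM.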
Target sequence in this assay (P49841 whole entry, looked up): as the sequence (P49841 whole entry) above
For series [10], the target named is Glycogen synthase kinase-3 alpha (Homo sapiens) (UniProt P49840). As to the kind of experiment: Inhibition of human recombinant GSK-3alpha using ATP/Ulight-CFFKNIVTPRTPPPSQGK-amide as substrate at 1 uM after 60 mins by LANCE assay. The method, boiled down: as §1
The target of series [11] is Calcium/calmodulin-dependent protein kinase type II subunit alpha (Homo sapiens) (UniProt Q9UQM7). Put plainly: Inhibition of human recombinant CaMK2alpha using ATP/Ulight-CGSGSGRPRTSSFAEG as substrate at 1 uM after 30 mins by LANCE assay. The method in brief:
as §1

The target of series [12] is T3, Aurora kinase A (Homo sapiens) (UniProt O14965).
T3 sequence (whole entry): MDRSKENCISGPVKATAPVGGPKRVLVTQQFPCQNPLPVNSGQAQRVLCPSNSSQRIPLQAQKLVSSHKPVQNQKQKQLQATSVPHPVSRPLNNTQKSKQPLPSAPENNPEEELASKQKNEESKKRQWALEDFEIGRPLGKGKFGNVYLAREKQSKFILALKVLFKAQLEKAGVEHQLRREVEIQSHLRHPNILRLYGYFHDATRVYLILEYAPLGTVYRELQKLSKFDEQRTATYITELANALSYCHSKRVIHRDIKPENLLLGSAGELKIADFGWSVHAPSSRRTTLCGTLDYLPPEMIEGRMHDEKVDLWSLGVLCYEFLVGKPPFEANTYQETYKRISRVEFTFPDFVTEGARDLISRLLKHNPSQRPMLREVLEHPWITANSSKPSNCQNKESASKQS
Put plainly: Inhibition of human recombinant Aurora A expressed in insect sf21 cells using ATP/Ulight-RRRSLLE as substrate at 1 uM after 15 mins by LANCE assay. The method in brief:
as §1

Series [13] has as its target T1, Glycogen synthase kinase-3 beta. Put plainly: Inhibition of GSK3beta in human OVCAR8 cells up to 5 uM. Format: cell-based. Particulars: OVCAR-8. The method in brief:
as §3
Target sequence in this assay (P49841 whole entry, looked up): as the sequence (P49841 whole entry) above

The target of series [14] is Mitogen-activated protein kinase 3 (Homo sapiens) (UniProt P27361). Put plainly: Inhibition of human recombinant ERK1 expressed in Escherichia coli using ATP/Ulight-CFFKNIVTPRTPPPSQGK-amide as substrate at 1 uM after 30 mins by LANCE assay. The method in brief:
as §1

In series [15] the target is T1, Glycogen synthase kinase-3 beta. Put plainly: Inhibition of human GSK-3beta-mediated tau phosphorylation in doxycycline/synthetic tau fibril-induced HEK293 cells assessed as increase in faster-migrating AT180 band at 1 uM after 48 hrs by Immunoblotting analysis. It is filed as cell-based. The method in brief:
as §2
Target sequence in this assay (P49841 whole entry, looked up): as the sequence (P49841 whole entry) above

Series [16] shares this target. Put plainly: Inhibition of human GSK-3beta-mediated tau phosphorylation in doxycycline/synthetic tau fibril-induced HEK293 cells assessed as increase in faster-mobility 17025 band at 1 uM after 48 hrs by Immunoblotting analysis. It is filed as cell-based. The method, boiled down:
as §2
Target sequence in this assay (P49841 whole entry, looked up): as the sequence (P49841 whole entry) above

Series [17] concerns the target Tyrosine-protein kinase Fyn (Homo sapiens) (UniProt P06241). As to the kind of experiment: Inhibition of human recombinant Fyn expressed in insect cells using ATP/biotinyl-betaAbetaAbetaAYQAEENTYDEYEN as substrate at 1 uM after 60 mins by HTRF assay. The method, boiled down:
as §1

The species named for series [18] is Homo sapiens. As to the kind of experiment: Selectivity ratio of IC50 for human recombinant CDK2 to IC50 for GSK-3beta (unknown origin).
The species entered for series [19] is Homo sapiens. As to the kind of experiment: Inhibition of human recombinant PKA alpha expressed in Escherichia coli using ATP/Ulight-RRRSLLE as substrate at 1 uM after 10 mins by LANCE assay. The method, boiled down:
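Single-concentration (1 µM) percent inhibition within a 17-member human kinase panel. Values are the average of two independent measurements.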

The target of series [20] is Vascular endothelial growth factor receptor 2 (Homo sapiens) (UniProt P35968). As to the kind of experiment: Inhibition of human recombinant VGFR2 expressed in insect sf9 cells using ATP/Ulight-CAGAGAIETDKEYYTVKD as substrate at 1 uM after 60 mins by LANCE assay. The method in brief:
as §1

Series [21] addresses Cyclin-dependent kinase 2 (Homo sapiens, UniProt P24941). As to the kind of experiment: Inhibition of human recombinant CDK2 using ATP/Ulight-CFFKNIVTPRTPPPSQGK-amide as substrate after 30 mins by LANCE assay.
The target of series [22] is T4, Mitogen-activated protein kinase 13 (Homo sapiens) (UniProt O15264).
T4 sequence (whole entry): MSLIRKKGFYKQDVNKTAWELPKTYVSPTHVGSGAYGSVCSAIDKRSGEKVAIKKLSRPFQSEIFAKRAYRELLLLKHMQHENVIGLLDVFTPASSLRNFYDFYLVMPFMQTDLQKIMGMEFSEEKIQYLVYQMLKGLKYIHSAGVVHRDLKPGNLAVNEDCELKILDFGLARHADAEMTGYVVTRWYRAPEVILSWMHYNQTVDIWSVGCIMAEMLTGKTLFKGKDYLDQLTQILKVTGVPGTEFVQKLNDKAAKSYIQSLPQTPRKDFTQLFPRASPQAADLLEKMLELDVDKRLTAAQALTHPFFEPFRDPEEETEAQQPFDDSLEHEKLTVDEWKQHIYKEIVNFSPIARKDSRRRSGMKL
As to the kind of experiment: Inhibition of human recombinant P38delta expressed in Escherichia coli using ATP/Ulight-CFFKNIVTPRTPPPSQGK-amide as substrate at 1 uM after 15 mins by LANCE assay. The method, boiled down: as §1

Series [23] concerns the target Cyclin-dependent kinase 5/CDK5 activator 1 (Homo sapiens) (UniProt Q00535+Q15078). As to the kind of experiment: Inhibition of human recombinant CDK5/p35 expressed in insect cells using ATP/Ulight-CFFKNIVTPRTPPPSQGK-amide as substrate at 1 uM after 60 mins by LANCE assay. The method in brief:
as §1

The target of series [24] is Serine/threonine-protein kinase RAF and Dual specificity mitogen-activated protein kinase kinase 1 (Raf/MEK) (Homo sapiens) (UniProt P04049+Q02750). As to the kind of experiment: Inhibition of human RAF1/MEK1 at 1 uM. Format: protein assay. The method, boiled down:
as §1

For series [25], the target named is Leucine-rich repeat serine/threonine-protein kinase 2 (Homo sapiens) (UniProt Q5S007). As to the kind of experiment: Inhibition of human recombinant LRRK2 expressed in insect cells using ATP/Ulight-RRRSLLE as substrate at 1 uM after 60 mins by LANCE assay. The method, boiled down:
as §1

Series [26] deals with Platelet-derived growth factor receptor beta (Homo sapiens) (UniProt P09619). As to the kind of experiment: Inhibition of human recombinant PDGFRbeta expressed in insect cells using ATP/Ulight-PolyGAT[EAY(1:1:1)]n as substrate at 1 uM after 30 mins by LANCE assay. The method, boiled down: as §1

Each structure is given as a SMILES string. pIC50: −log10 of the molar value. Converted amounts (≈) assume the structure as drawn. The source made the active and inactive calls. The rule behind the calls is not given here.

Chain of Proto-oncogene tyrosine-protein kinase receptor Ret (Homo sapiens) (P07949 whole entry): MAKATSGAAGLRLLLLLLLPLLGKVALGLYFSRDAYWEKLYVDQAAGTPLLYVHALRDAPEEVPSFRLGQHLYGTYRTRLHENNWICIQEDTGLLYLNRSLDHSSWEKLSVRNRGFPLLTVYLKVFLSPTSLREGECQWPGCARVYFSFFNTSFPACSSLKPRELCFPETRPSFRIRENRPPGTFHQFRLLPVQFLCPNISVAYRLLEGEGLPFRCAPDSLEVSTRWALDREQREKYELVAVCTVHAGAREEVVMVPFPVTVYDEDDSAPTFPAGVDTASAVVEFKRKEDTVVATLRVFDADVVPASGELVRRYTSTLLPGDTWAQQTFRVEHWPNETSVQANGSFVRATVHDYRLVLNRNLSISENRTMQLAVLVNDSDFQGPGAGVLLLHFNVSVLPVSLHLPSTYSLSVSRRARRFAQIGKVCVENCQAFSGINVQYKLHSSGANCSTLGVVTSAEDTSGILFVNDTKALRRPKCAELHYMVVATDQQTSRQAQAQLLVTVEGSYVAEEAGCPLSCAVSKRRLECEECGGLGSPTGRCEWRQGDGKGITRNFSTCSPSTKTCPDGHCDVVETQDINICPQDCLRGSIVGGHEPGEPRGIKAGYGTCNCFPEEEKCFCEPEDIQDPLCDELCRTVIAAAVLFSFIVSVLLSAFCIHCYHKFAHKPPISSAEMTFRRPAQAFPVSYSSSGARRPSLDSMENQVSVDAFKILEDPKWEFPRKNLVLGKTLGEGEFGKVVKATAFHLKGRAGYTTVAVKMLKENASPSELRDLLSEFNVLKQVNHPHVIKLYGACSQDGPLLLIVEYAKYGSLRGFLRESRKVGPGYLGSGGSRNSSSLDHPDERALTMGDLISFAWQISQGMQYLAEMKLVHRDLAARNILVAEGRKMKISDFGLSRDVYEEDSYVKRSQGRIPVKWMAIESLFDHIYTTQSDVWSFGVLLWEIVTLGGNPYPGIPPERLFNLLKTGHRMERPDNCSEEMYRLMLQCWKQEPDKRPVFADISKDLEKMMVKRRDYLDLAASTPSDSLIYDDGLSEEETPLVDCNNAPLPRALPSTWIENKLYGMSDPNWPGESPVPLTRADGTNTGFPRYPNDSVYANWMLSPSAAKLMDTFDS
Chain of Leucine-rich repeat serine/threonine-protein kinase 2 (Homo sapiens) (Q5S007 whole entry): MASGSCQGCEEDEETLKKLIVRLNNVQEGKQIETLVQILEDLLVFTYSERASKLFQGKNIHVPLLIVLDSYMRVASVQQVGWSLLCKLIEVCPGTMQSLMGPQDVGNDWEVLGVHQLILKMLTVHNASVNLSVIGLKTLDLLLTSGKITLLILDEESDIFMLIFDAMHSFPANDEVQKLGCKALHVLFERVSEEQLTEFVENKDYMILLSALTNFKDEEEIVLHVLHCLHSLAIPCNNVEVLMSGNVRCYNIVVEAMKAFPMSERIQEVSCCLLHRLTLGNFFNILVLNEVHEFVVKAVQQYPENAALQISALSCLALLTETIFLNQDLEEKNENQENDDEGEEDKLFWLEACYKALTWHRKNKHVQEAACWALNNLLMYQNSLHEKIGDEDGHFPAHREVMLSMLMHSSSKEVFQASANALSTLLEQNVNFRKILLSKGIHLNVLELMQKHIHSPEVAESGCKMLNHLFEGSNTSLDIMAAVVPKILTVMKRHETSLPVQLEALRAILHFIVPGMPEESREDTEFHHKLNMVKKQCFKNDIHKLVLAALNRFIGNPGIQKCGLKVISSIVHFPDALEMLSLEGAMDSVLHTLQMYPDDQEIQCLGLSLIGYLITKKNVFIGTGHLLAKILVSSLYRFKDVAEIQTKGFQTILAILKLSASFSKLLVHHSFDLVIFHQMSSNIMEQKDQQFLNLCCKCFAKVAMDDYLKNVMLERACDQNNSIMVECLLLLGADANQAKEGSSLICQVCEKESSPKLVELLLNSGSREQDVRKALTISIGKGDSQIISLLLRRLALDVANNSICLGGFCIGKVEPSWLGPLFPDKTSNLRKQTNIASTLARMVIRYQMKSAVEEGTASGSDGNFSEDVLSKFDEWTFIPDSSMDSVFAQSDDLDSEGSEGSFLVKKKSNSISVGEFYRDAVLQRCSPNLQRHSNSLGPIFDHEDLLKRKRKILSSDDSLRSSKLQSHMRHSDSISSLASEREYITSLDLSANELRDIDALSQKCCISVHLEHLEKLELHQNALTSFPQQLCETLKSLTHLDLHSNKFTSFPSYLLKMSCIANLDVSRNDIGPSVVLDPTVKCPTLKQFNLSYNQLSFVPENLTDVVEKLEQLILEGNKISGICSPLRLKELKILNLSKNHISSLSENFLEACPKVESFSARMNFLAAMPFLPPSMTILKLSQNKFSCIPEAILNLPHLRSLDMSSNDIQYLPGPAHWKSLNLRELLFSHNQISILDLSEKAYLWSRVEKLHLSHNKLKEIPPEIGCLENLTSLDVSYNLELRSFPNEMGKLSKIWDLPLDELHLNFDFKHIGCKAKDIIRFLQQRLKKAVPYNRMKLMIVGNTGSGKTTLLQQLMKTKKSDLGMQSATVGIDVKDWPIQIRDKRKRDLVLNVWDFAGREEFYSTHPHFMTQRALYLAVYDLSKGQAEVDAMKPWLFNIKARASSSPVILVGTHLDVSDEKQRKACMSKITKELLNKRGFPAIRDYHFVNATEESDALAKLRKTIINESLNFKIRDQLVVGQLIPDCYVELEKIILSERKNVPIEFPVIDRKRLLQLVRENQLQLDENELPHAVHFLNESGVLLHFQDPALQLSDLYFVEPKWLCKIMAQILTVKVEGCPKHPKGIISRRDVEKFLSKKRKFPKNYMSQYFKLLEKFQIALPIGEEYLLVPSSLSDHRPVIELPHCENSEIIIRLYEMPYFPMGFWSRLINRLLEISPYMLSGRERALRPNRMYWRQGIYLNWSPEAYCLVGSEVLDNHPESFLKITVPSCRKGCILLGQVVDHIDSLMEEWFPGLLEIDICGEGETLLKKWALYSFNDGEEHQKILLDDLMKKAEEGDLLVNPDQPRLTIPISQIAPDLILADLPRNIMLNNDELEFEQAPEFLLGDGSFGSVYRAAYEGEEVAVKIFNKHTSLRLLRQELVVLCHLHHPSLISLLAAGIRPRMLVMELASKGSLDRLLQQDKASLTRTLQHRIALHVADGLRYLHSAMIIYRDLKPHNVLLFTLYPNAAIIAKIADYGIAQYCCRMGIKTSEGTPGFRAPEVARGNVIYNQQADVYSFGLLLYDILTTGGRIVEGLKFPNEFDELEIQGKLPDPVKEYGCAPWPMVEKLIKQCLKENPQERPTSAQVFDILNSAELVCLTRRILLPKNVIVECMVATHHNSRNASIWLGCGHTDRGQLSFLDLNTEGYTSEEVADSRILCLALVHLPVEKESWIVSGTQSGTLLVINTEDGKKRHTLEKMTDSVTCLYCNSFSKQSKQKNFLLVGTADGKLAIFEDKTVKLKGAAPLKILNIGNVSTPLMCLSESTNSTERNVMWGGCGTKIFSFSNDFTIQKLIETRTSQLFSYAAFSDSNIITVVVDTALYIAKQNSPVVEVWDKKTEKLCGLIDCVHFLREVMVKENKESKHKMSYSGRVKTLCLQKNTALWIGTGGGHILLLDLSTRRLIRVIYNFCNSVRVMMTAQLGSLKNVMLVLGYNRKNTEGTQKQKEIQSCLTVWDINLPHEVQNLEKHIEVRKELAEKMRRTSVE
Chain of Tyrosine-protein kinase Fyn (Homo sapiens) (P06241 2-537 limits assumed): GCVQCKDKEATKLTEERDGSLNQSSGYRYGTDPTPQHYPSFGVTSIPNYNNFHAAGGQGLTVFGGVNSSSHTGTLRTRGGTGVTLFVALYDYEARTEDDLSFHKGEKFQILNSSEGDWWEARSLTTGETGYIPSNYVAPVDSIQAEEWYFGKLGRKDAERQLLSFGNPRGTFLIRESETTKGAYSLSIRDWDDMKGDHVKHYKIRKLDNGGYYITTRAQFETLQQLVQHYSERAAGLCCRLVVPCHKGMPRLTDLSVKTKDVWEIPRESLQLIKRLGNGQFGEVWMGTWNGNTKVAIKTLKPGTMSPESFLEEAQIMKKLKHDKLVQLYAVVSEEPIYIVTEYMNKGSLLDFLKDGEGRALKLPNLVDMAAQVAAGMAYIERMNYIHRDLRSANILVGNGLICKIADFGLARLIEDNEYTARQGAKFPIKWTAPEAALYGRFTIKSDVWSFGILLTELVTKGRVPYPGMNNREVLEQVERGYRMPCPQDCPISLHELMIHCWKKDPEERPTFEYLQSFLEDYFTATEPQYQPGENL

In the case of `Cc1ccccc1-n1ncc2c3c(c4cccn4c21)C(=O)NC3=O`, in series [1], the pIC50 was 5.92.
The same measure, in the same setting: next, `Cc1ccccc1-n1nc(C)c2c3c(c4cccn4c21)C(=O)NC3=O`: 6.36.
Same read-out and setting: next, `Cc1nn(-c2ccccc2)c2c1c1c(c3cccn32)C(=O)NC1=O`: 6.16; `O=C1NC(=O)c2c1c1cnn(-c3ccccc3)c1n1cccc21`: 5.77; `O=C1NC(=O)c2c1c1cnn(-c3ccccc3Cl)c1n1cccc21`: 6.09.
For `Cc1nn(-c2ccc(Cl)cc2Cl)c2c1c1c(c3cccn32)C(=O)NC1=O`, the inhibition in series [2] is under 10%; in series [3], under 10%; in [4] it was under 10%; in series [5], under 10%; in series [8], 30%; in series [10], 98.3%. Moreover, the inhibition (in [11]; in series [12]; in series [14]; in series [17]; in the series listed under Homo sapiens [19]; in series [20]) was under 10% in each case. Moreover, the inhibition in series [22] is under 10%; in series [23], under 10%; in [24] it was under 10%; in series [25], under 10%; in series [26], 13.7%. The compound further had a solubility in [6] of 3.1 µM (≈ 1.19 µg/mL). For the same compound, the inhibition entry in [7], in series [15] and in series [16] was “Active” each time. In addition, the inhibition entry in series [9] and in series [13] was “inactive” in each case. The Ratio IC50 in the series filed under Homo sapiens [18] was over 10. Also, the pIC50 in series [21] was 5.55; in [1], 6.62.
As for `COc1ccccc1-n1ncc2c3c(c4cccn4c21)C(=O)NC3=O`, the pIC50 in series [1] is 6.00.
On the same count and under the same terms, next, `Cc1nn(-c2ccccc2Cl)c2c1c1c(c3cccn32)C(=O)NC1=O`: 6.03.

Usually pIC50 stands for −log10 of the IC50, conventionally taken in molar units. Usually inhibition stands for the drop in the measured response relative to a control, in per cent. One may read the solubility as the dissolved amount per volume that the medium holds.
